Results as given in ChEMBL document CHEMBL4359896, “Chromenone derivatives as a versatile scaffold with dual mode of inhibition of HIV-1 reverse transcriptase-associated Ribonuclease H function and integrase activity” (Eur J Med Chem, 2019).

Key:
[1] = target: Human immunodeficiency virus type 1 reverse transcriptase (Human immunodeficiency virus 1) (UniProt Q72547); assay: Residual activity of His-tagged HIV-1 reverse transcriptase RNase H at 100 uM using 5'-GTTTTCTTTTCCCCCCTGAC-3'-Fluorescein-labeled RNA/5'-CAAAAGAAAAGGGGGGACUG-3'-Dabcyl-labeled DNA as susbtrate incubated for 1 hr by fluorescence based assay relative to control
[2] = target: T1, Human immunodeficiency virus type 1 integrase (Human immunodeficiency virus 1, UniProt Q7ZJM1); assay: Inhibition of LEDGF/p75-dependent full length HIV-1 integrase expressed in Escherichia coli BL21(DE3) cells preincubated for 1 hr further incubated for 90 mins with biotin-labeled donor DNA and target DNA by HTRF assay
[3] = target: Human immunodeficiency virus type 1 reverse transcriptase (Human immunodeficiency virus 1, UniProt Q72547); assay: Inhibition of His6-tagged HIV-1 reverse transcriptase RNase H using 5'-GTTTTCTTTTCCCCCCTGAC-3'-Fluorescein-labeled RNA/5'-CAAAAGAAAAGGGGGGACUG-3'-Dabcyl-labeled DNA as susbtrate incubated for 1 hr by fluorescence based assay
[4] = target: Human immunodeficiency virus type 1 integrase (Human immunodeficiency virus 1) (UniProt Q7ZJM1)
[5] = Inhibition of His-tagged HIV-1 integrase interaction with HIV-1 FLAG-tagged LEDGF/p75 expressed in Escherichia coli BL21(DE3) cells incubated for 30 mins followed by LEDGF addition measured after 4 hrs by HTRF assay; design: species or system Human immunodeficiency virus 1
[6] = test system: Human immunodeficiency virus 1; assay: Inhibition of His-tagged HIV-1 integrase interaction with HIV-1 FLAG-tagged LEDGF/p75 expressed in Escherichia coli BL21(DE3) cells at 100 uM incubated for 30 mins followed by LEDGF addition measured after 4 hrs by HTRF assay relative to control
[7] = target: T1, Human immunodeficiency virus type 1 integrase; assay: Inhibition of subunit exchanging activity of His and Flag-tagged HIV-1 integrase expressed in Escherichia coli BL21(DE3) cells after 2.5 hrs by HTRF assay
[8] = target: Human immunodeficiency virus type 1 integrase (Human immunodeficiency virus 1) (UniProt Q7ZJM1); assay: Inhibition of LEDGF/p75-dependent full length HIV-1 integrase expressed in Escherichia coli BL21(DE3) cells at 100 uM preincubated for 1 hr further incubated for 90 mins with biotin-labeled donor DNA and target DNA by HTRF assay relative to control
Summary of the method: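 Added 9 nM biotinylated donor DNA, 50 nM Cy5 acceptor DNA and 50 nM LEDGF/p75. Incubation 90 min at 37 °C, then 4 nM europium-streptavidin added. HTRF read (excitation 314 nm, emission 668/620 nm).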

Sequence of Human immunodeficiency virus type 1 integrase (Human immunodeficiency virus 1) (Q7ZJM1 as listed by the source): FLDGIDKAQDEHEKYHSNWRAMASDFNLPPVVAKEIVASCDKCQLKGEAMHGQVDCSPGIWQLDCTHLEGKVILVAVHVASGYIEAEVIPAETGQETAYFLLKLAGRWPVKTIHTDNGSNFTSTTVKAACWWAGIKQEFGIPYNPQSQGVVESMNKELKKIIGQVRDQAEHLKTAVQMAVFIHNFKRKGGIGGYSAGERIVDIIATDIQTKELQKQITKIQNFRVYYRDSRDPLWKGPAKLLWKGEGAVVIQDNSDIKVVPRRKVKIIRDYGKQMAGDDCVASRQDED
T1 sequence (Q7ZJM1 whole entry): as the sequence (Q7ZJM1 as listed by the source) above

What does the source list for CC(=O)c1c(O)c2c(=O)oc3cc(C)ccc3c2oc1=O?
residual activity [1]: 63%; IC50 [2]: 22.4 µM; IC50 [3]: > 100 µM

With CC(=O)CC(=O)c1c(O)c2c(=O)oc3ccc4ccccc4c3c2oc1=O as the molecule, how does the IC50 [2] read?
The IC50 was 47.5 µM.

What about the IC50 [3] of the same molecule?
Its IC50 is 13.8 µM.

For CC(=O)CC(=O)c1c(O)c2c(=O)oc3c4ccccc4ccc3c2oc1=O, which MI50 [4] is on record?
The MI50 was > 100 µM.

What about the IC50 [5] of the same molecule?
Its IC50 is > 100 µM.

And the inhibition [6]?
The inhibition was 73%.

And the IC50 [2]?
The IC50 was 11 µM.

And the IC50 [3]?
The IC50 was 51.2 µM.

What about the IC50 [7] of the same molecule?
The IC50 was 85 µM.

Which results are given for Cc1cccc2c1oc(=O)c1c(O)cc(=O)oc12?
IC50 [2]: 24 µM; IC50 [3]: 29.8 µM

What does the source list for Cc1ccc2oc(=O)c3cc(C4=Nc5ccc(C(=O)c6ccccc6)cc5N=CC4)c(=O)oc3c2c1?
inhibition [8]: 78%; IC50 [2]: > 100 µM; IC50 [3]: 42.9 µM

With CC(=O)CC(=O)c1c(O)c2c(=O)oc3ccccc3c2oc1=O as the molecule, how does the IC50 [2] read?
Its IC50 is 42 µM.

What about the IC50 [3] of the same molecule?
The IC50 was 85.8 µM.

What does the source list for CCCC(C(=O)O)c1c(C)nc2ccc(Cl)cc2c1-c1ccccc1 (centres undefined)?
MI50 [4]: 10 µM; IC50 [5]: 13 µM

What does the source list for CC(=O)c1c(O)c2c(=O)oc3ccccc3c2oc1=O?
IC50 [2]: 8.5 µM; IC50 [3]: 26.3 µM

What does the source list for Cc1ccc2c(c1)oc(=O)c1c(O)cc(=O)oc12?
residual activity [1]: 89%; IC50 [2]: 41.5 µM; IC50 [3]: > 100 µM

For CC(=O)c1c(O)c2c(=O)oc3c(C)cccc3c2oc1=O, which IC50 [2] is on record?
The IC50 was 18.5 µM.

What about the IC50 [3] of the same molecule?
The IC50 was 25.5 µM.

With Cc1nnc(C(=O)NC(C)(C)c2nc(C(=O)NCc3ccc(F)cc3)c(O)c(=O)n2C)o1 as the molecule, how does the IC50 [5] read?
The IC50 was > 100 µM.

What about the inhibition [6] of the same molecule?
Its inhibition is 100%.

What does the source list for O=c1cc(O)c2c(=O)oc3ccc4ccccc4c3c2o1?
IC50 [2]: 21.5 µM; IC50 [3]: 61.3 µM

With O=C(c1ccccc1)c1ccc2c(c1)N=CCC(c1c(O)c3c(=O)oc4ccccc4c3oc1=O)=N2 as the molecule, how does the MI50 [4] read?
The MI50 was > 100 µM.

And the IC50 [5]?
The IC50 was > 100 µM.

What about the inhibition [6] of the same molecule?
Its inhibition is 81%.

And the IC50 [2]?
Its IC50 is 20 µM.

And the IC50 [3]?
Its IC50 is 38.4 µM.

And the IC50 [7]?
Its IC50 is > 100 µM.

Which MI50 [4] does the source give for O=c1cc(O)c2c(=O)oc3c4ccccc4ccc3c2o1 here?
Its MI50 is > 100 µM.

And the IC50 [5]?
Its IC50 is > 100 µM.

And the inhibition [6]?
The inhibition was 53%.

What about the IC50 [2] of the same molecule?
Its IC50 is 7.5 µM.

And the IC50 [3]?
The IC50 was 24.7 µM.

And the IC50 [7]?
Its IC50 is 57 µM.

What does the source list for Cc1cc(-c2c(O)c3c(=O)oc4ccccc4c3oc2=O)nn1-c1ccccc1?
inhibition [8]: 61%; IC50 [2]: > 100 µM; IC50 [3]: 51.8 µM

For CC(=O)c1c(O)c2c(=O)oc3ccc(C)cc3c2oc1=O, which MI50 [4] is on record?
Its MI50 is > 100 µM.

What about the IC50 [5] of the same molecule?
The IC50 was > 100 µM.

What about the inhibition [6] of the same molecule?
The inhibition was 52%.

What about the IC50 [2] of the same molecule?
Its IC50 is 6.45 µM.

What about the IC50 [3] of the same molecule?
Its IC50 is 6.75 µM.

And the IC50 [7]?
Its IC50 is 56.5 µM.

For Cc1cc(=O)c2c(=O)oc3c4ccccc4oc(=O)c3c2o1, which MI50 [4] is on record?
Its MI50 is > 100 µM.

And the IC50 [5]?
Its IC50 is > 100 µM.

And the inhibition [6]?
The inhibition was 56%.

And the IC50 [2]?
The IC50 was 14 µM.

What about the IC50 [3] of the same molecule?
Its IC50 is 16.8 µM.

What about the IC50 [7] of the same molecule?
Its IC50 is > 100 µM.

Which results are given for Cc1ccc2oc(=O)c3c(O)cc(=O)oc3c2c1?
MI50 [4]: > 100 µM; IC50 [5]: > 100 µM; inhibition [6]: 55%; IC50 [2]: 9.5 µM; IC50 [3]: 16.5 µM; IC50 [7]: 69 µM
